Data on eight compounds can be found in PubChem BioAssay AID624012 (Broad Institute, 2012).

Where “and” joins values, the source holds several entries; their conditions need not be identical. Equal entries are not always repeated.

This experiment concerns S. cerevisiae growth in glycerol medium, OD600, 48 h. Kind of experiment: S. cerevisiae growth inhibition on glycerol, dose response, glycerol medium, plate reader, dry powder, set 4 (AID 624012). The method, boiled down: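 System – S. cerevisiae yeast cells · Buffer or medium – CSM-glycerol medium · Schedule – 48 h exposure, 30 °C · Detection – optical density at 600 nm (absorbance) · Benchmarks – amphotericin B 10 µM positive control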

`CCOC(=O)N1C(=O)C2(CCCCC2)N(c2cccc(C)c2)C1=S`: the AC50 (usually the concentration giving half of the maximal activity seen) was 18.1 nM. As to `CCOC(=O)N1C(=O)C2(CCCCC2)N(c2ccccc2)C1=S`, the AC50 was 14.6 nM. For the compound `C/C=C/[C@@H]1[C@H]2C[C@@H](C)CC[C@@H]2C(C)=C[C@H]1C(=O)c1c(O)c(-c2ccc(O)cc2)c[nH]c1=O`, the AC50 is 27.5 nM. Under `CCOC(=O)N1C(=O)C2(CCCCC2)N(c2ccc(Cl)cc2)C1=S` stands 5.77 nM; under `CC1/C=C/C=C\C=C\C=C\C=C\C=C\C=C\C(O[C@H]2OC(C)C(O)C(N)C2O)CC2OC(O)(CC(O)CC(O)C(O)CCC(O)CC(O)CC(=O)OC(C)C(C)C1O)CC(O)C2C(=O)O` (stereo partly drawn), 274 nM; under `CCOC(=O)N1C(=O)C2(CCCCC2)N(c2ccc(C)cc2)C1=S`, 10.8 nM and 6.97 nM. Regarding `CCOC(=O)N1C(=O)C2(CCCCC2)N(c2ccc(C#N)cc2)C1=S`, the AC50 is 3.65 nM. Consider `CCOC(=O)N1C(=O)C2(CCCCC2)N(c2ccc(F)cc2)C1=S`, for which the AC50 was 3.97 nM.
